{"source": "ChEMBL document CHEMBL1128501", "about": "“Synthesis and biological evaluation of 14-alkoxymorphinans. 11. 3-Hydroxycyprodime and analogues: opioid antagonist profile in comparison to cyprodime” (J Med Chem, 1995)", "key": {"[1]": {"molecular_target": "T1, Kappa-type opioid receptor (Cavia porcellus, UniProt P41144)", "T1 sequence (P41144 whole entry)": "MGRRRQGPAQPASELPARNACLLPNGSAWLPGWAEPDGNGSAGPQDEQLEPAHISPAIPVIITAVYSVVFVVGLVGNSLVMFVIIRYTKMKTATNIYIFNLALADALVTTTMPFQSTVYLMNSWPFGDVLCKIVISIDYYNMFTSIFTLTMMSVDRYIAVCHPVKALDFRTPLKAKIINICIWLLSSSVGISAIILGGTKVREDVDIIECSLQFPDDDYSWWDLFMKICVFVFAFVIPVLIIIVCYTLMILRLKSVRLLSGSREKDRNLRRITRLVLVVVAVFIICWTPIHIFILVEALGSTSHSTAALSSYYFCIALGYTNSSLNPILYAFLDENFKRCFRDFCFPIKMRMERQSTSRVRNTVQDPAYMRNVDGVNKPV", "assay": "Binding affinity was evaluated by measuring the ability to displace [3H]U-69593 radioligand binding from Opioid receptor kappa 1 in guinea pig brain membranes", "assay_type": "cell membranes, Membrane", "method_in_brief": "(§1)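 Radioligand displacement in guinea pig brain homogenates in 50 mM Tris-HCl, pH 7.4, for 40 min at 25 °C. Radioligands were [3H]DAMGO for μ, [3H]U69593 for κ and [3H]DPDPE for δ sites. Result given as Ki.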"}, "[2]": {"molecular_target": "Delta-type opioid receptor (Mus musculus) (UniProt P32300)", "sequence (P32300 whole entry)": "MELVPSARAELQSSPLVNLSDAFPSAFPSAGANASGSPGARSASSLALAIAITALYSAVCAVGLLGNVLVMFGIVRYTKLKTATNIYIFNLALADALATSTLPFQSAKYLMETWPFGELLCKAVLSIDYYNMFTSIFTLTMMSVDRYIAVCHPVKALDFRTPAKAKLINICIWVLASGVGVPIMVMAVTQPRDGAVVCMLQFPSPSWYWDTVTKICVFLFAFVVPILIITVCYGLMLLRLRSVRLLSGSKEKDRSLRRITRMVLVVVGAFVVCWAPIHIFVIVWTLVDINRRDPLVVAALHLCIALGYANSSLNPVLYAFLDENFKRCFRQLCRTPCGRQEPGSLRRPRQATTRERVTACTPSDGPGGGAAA", "assay": "Binding affinity was evaluated by measuring the ability to displace DPDPE radioligand binding from delta opioid receptor in mouse vas deferens preparation", "method_in_brief": "(§2)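 Electrically stimulated isolated mouse vas deferens. Test compound was given as antagonist against agonist-induced responses: DAMGO for μ, DPDPE for δ, and CI977 or other κ agonists for κ. Ke = [antagonist]/(DR − 1), where DR is the ratio of equiactive agonist concentrations with and without antagonist.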"}, "Mu-type opioid receptor [3]": {"molecular_target": "T2, Mu-type opioid receptor (Cavia porcellus, UniProt P97266)", "T2 sequence (P97266 whole entry)": "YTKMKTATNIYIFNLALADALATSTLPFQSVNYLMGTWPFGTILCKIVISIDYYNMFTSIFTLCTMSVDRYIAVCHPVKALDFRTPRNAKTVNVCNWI", "assay": "[…] binding affinity was evaluated by measuring the ability to displace [3H]DAMGO radioligand binding from Opioid receptor mu 1 in guinea pig brain membranes", "parameters": "species or system Membrane", "method_in_brief": "as §1"}, "[4]": {"molecular_target": "Mu-type opioid receptor (Mus musculus) (UniProt P42866)", "sequence (P42866 whole entry)": "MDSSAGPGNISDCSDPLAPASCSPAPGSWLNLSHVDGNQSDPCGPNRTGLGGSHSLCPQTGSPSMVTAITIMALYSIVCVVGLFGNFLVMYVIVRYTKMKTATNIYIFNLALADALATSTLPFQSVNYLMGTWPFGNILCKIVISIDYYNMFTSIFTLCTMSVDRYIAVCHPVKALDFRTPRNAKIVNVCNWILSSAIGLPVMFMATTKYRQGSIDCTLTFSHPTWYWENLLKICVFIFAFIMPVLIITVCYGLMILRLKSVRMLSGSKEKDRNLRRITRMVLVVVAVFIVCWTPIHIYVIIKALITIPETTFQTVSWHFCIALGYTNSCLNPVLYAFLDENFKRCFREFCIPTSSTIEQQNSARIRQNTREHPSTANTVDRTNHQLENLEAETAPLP", "assay": "Binding affinity was evaluated by measuring the ability to displace [3H]-DAMGO radioligand binding from Opioid receptor mu 1 in mouse vas deferens preparation", "method_in_brief": "as §2"}, "[5]": {"molecular_target": "Kappa-type opioid receptor (Mus musculus) (UniProt P33534)", "sequence (P33534 whole entry)": "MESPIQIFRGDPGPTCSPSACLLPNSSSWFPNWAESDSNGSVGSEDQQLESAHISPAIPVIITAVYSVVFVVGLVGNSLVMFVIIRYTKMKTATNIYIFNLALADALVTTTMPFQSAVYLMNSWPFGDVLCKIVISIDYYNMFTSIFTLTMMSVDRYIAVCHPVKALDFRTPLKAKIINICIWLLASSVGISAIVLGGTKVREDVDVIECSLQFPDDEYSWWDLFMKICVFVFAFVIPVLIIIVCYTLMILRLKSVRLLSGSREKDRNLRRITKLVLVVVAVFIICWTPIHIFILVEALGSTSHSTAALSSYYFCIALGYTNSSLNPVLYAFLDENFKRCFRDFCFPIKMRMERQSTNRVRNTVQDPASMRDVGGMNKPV", "assay": "Binding affinity was evaluated by measuring the ability to displace CI977 radioligand binding from Opioid receptor kappa 1 in mouse vas deferens preparation", "method_in_brief": "as §2"}, "[6]": {"molecular_target": "Delta-type opioid receptor (Mus musculus) (UniProt P32300)", "assay": "Binding affinity was evaluated by measuring the ability from displace DPDPE radioligand binding from delta opioid receptor in mouse vas deferens preparation", "method_in_brief": "as §2"}, "[7]": {"molecular_target": "Kappa-type opioid receptor (Mus musculus) (UniProt P33534)", "assay": "Binding affinity for kappa opioid receptor against agonist (ethylketocyclazocine) in mouse vas deferens", "assay_type": "tissue-based", "method_in_brief": "as §2"}, "[8]": {"molecular_target": "Kappa-type opioid receptor (Cavia porcellus) (UniProt P41144)", "sequence (P41144 whole entry)": "as the sequence (P41144 whole entry) above", "assay": "Binding affinity for kappa opioid receptor against agonist (ethylketocyclazocine) in guinea pig ileum preparations", "assay_type": "tissue-based", "method_in_brief": "(§3)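 Myenteric-plexus longitudinal muscle of guinea pig ileum. Test compound was given as antagonist against κ agonist responses. Ke = [antagonist]/(DR − 1), where DR is the ratio of equiactive agonist concentrations with and without antagonist, from separate determinations.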"}, "[9]": {"molecular_target": "Kappa-type opioid receptor (Mus musculus) (UniProt P33534)", "assay": "Binding affinity was evaluated by measuring the ability from displace CI977 radioligand binding to Opioid receptor kappa 1 in mouse vas deferens preparation", "method_in_brief": "as §2"}, "Mu-type opioid receptor [10]": {"molecular_target": "T2, Mu-type opioid receptor", "assay": "Binding affinity was evaluated by measuring the ability to displace [3H]DAMGO radioligand binding from Opioid receptor mu 1 in guinea pig brain membranes", "assay_type": "cell membranes, Membrane", "method_in_brief": "as §1"}, "[11]": {"molecular_target": "Mu-type opioid receptor (Mus musculus) (UniProt P42866)", "assay": "[…] binding affinity was evaluated by measuring the ability from displace [3H]DAMGO radioligand binding to mu opioid receptor in mouse vas deferens preparation", "method_in_brief": "as §2"}, "[12]": {"molecular_target": "Kappa-type opioid receptor (Cavia porcellus) (UniProt P41144)", "assay": "Binding affinity for kappa opioid receptor against agonist (U-69,593) in guinea pig ileum preparations", "assay_type": "tissue-based", "method_in_brief": "as §3"}, "[13]": {"molecular_target": "Kappa-type opioid receptor (Cavia porcellus) (UniProt P41144)", "assay": "Binding affinity for kappa opioid receptor against agonist (CI977) in guinea pig ileum preparations", "assay_type": "tissue-based", "method_in_brief": "as §3"}, "[14]": {"molecular_target": "Kappa-type opioid receptor (Mus musculus) (UniProt P33534)", "assay": "Binding affinity for kappa opioid receptor against agonist (U-69,593) in mouse vas deferens preparation", "method_in_brief": "as §2"}, "[15]": {"molecular_target": "Kappa-type opioid receptor (Mus musculus) (UniProt P33534)", "assay": "Binding affinity for kappa opioid receptor against agonist (CI977) in mouse vas deferens preparation", "method_in_brief": "as §2"}, "[16]": {"molecular_target": "Kappa-type opioid receptor (Cavia porcellus) (UniProt P41144)", "assay": "Binding affinity for kappa opioid receptor against agonist (trifluadom) in guinea pig ileum preparations", "assay_type": "tissue-based", "method_in_brief": "as §3"}, "[17]": {"molecular_target": "Kappa-type opioid receptor (Mus musculus) (UniProt P33534)", "assay": "Binding affinity for kappa opioid receptor against agonist (dynorphine) in mouse vas deferens", "assay_type": "tissue-based", "method_in_brief": "as §2"}, "[18]": {"molecular_target": "T1, Kappa-type opioid receptor", "assay": "[…] binding affinity was evaluated by measuring the ability to displace [3H]U-69593 radioligand binding from Opioid receptor kappa 1 in guinea pig brain membranes", "parameters": "species or system Membrane", "method_in_brief": "as §1"}}, "data": [{"smiles": "COc1c(O)ccc2c1C13CCN(CC4CC4)C(C2)[C@]1(O)CCC(=O)C3", "note": "(stereo not given in full)", "values": [{"measurement": "Ki", "setting": "[1]", "result": 23, "unit": "nM"}, {"measurement": "Ke", "setting": "[2]", "result": 8920, "unit": "nM"}, {"measurement": "Ki", "setting": "Mu-type opioid receptor [3]", "result": 54.4, "unit": "nM"}, {"measurement": "Ke", "setting": "[4]", "result": 93.8, "unit": "nM"}, {"measurement": "Ke", "setting": "[5]", "result": 243, "unit": "nM"}]}, {"smiles": "COc1c(O)ccc2c1C13CCN(CC4CC4)C(C2)[C@]1(OC)CCC(=O)C3", "note": "(stereo not given in full)", "values": [{"measurement": "Ke", "setting": "[6]", "result": 316, "unit": "nM"}, {"measurement": "Ke", "setting": "[7]", "result": 910, "unit": "nM"}, {"measurement": "Ke", "setting": "[8]", "result": 3.95, "unit": "nM"}, {"measurement": "Ke", "setting": "[9]", "result": 368, "unit": "nM"}, {"measurement": "Ki", "setting": "[1]", "result": 4.18, "unit": "nM"}, {"measurement": "Ki", "setting": "Mu-type opioid receptor [10]", "result": 6.15, "unit": "nM"}, {"measurement": "Ke", "setting": "[11]", "result": 5.62, "unit": "nM"}, {"measurement": "Ke", "setting": "[12]", "result": 97.5, "unit": "nM"}, {"measurement": "Ke", "setting": "[13]", "result": 284, "unit": "nM"}, {"measurement": "Ke", "setting": "[14]", "result": 354, "unit": "nM"}, {"measurement": "Ke", "setting": "[15]", "result": 368, "unit": "nM"}, {"measurement": "Ke", "setting": "[16]", "result": 1010, "unit": "nM"}, {"measurement": "Ke", "setting": "[17]", "result": 450, "unit": "nM"}]}, {"smiles": "CCCCOc1c(O)ccc2c1C13CCN(CC4CC4)C(C2)[C@]1(OC)CCC(=O)C3", "note": "(stereo not given in full)", "values": [{"measurement": "Ki", "setting": "[1]", "result": 13, "unit": "nM"}, {"measurement": "Ke", "setting": "[2]", "result": "> 10000", "unit": "nM"}, {"measurement": "Ki", "setting": "Mu-type opioid receptor [3]", "result": 10.9, "unit": "nM"}, {"measurement": "Ke", "setting": "[4]", "result": 24.9, "unit": "nM"}, {"measurement": "Ke", "setting": "[5]", "result": 174, "unit": "nM"}]}, {"smiles": "COc1cccc2c1[C@]13CCN(CC4CC4)[C@H](C2)[C@]1(OC)CCC(=O)C3", "note": "[CYPRODIME]", "values": [{"measurement": "Ki", "setting": "Mu-type opioid receptor [10]", "result": 23.7, "unit": "nM"}, {"measurement": "Ki", "setting": "[18]", "result": 105, "unit": "nM"}]}, {"smiles": "CCO[C@@]12CCC(=O)CC13CCN(CC1CC1)C2Cc1ccc(O)c(OC)c13", "note": "(stereo not given in full)", "values": [{"measurement": "Ki", "setting": "Mu-type opioid receptor [10]", "result": 1.42, "unit": "nM"}, {"measurement": "Ke", "setting": "[2]", "result": 106, "unit": "nM"}, {"measurement": "Ki", "setting": "[18]", "result": 5.46, "unit": "nM"}, {"measurement": "Ke", "setting": "[4]", "result": 2.92, "unit": "nM"}, {"measurement": "Ke", "setting": "[5]", "result": 233, "unit": "nM"}]}, {"smiles": "C=CCN1CCC23CC(=O)CC[C@@]2(OC)C1Cc1ccc(O)c(OC)c13", "note": "(stereo not given in full)", "values": [{"measurement": "Ki", "setting": "Mu-type opioid receptor [10]", "result": 7.29, "unit": "nM"}, {"measurement": "Ke", "setting": "[2]", "result": 2270, "unit": "nM"}, {"measurement": "Ki", "setting": "[18]", "result": 25.4, "unit": "nM"}, {"measurement": "Ke", "setting": "[4]", "result": 4.6, "unit": "nM"}, {"measurement": "Ke", "setting": "[5]", "result": 4.67, "unit": "nM"}]}]}
